Laboratory results taken from ChEMBL document CHEMBL4118021, “Studies of TAK1-centered polypharmacology with novel covalent TAK1 inhibitors” (Bioorg Med Chem, 2017).

Experiments:
[1] = target: Mitogen-activated protein kinase kinase kinase kinase 4 (Homo sapiens) (UniProt O95819); experiment: Inhibition of ZC1/HGK in human SKCO1 cells at 1 uM after 4 hrs using biotin labeled DIKGQNVLLTENAEVK probe by mass-spectrometric analysis relative to control; format: cell-based; conditions: pooled result: one value given for 3 cell lines, strains, targets or settings
Sequence of Mitogen-activated protein kinase kinase kinase kinase 4 (Homo sapiens) (O95819 2-1239 limits assumed): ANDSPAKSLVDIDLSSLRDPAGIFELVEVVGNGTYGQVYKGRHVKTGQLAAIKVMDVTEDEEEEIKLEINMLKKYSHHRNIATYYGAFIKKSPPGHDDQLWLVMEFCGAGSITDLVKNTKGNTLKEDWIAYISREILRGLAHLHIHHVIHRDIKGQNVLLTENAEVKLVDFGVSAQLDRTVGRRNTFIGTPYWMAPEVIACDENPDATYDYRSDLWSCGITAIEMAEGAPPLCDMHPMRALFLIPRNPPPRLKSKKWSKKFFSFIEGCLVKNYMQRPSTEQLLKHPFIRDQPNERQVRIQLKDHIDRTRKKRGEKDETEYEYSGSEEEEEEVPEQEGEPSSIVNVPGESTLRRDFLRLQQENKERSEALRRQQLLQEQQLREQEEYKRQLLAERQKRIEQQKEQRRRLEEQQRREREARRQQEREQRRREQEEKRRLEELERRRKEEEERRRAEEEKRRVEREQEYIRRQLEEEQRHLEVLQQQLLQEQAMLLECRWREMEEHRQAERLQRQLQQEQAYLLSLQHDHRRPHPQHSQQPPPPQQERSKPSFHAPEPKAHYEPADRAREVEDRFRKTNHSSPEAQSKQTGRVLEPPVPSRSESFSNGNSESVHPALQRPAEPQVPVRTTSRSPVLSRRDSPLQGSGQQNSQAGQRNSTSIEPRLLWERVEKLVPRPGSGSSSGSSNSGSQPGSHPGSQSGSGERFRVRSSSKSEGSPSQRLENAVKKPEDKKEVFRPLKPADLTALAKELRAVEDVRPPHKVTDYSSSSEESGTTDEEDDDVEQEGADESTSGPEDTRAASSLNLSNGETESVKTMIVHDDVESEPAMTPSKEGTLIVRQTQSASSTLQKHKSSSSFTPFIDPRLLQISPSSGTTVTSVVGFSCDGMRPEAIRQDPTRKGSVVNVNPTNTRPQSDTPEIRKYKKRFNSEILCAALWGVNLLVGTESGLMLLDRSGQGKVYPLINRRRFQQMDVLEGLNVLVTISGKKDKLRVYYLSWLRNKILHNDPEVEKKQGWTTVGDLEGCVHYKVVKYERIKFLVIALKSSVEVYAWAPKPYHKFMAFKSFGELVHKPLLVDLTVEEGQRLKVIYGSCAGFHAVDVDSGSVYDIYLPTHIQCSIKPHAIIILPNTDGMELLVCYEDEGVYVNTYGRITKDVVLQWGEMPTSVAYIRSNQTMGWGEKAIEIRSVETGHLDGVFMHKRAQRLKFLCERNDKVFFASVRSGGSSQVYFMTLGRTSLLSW
Method in brief: (§1)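 Live SK-CO-1 cells exposed to compound at 1 μM or DMSO for 4 h (KiNativ). Lysates then labeled with lysine-reactive ATP/ADP-biotin probe, and probe-labeled kinase peptides quantified by mass spectrometry. Percent inhibition of probe-dependent recovery calculated relative to DMSO-treated cells.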

[2] = target: Aurora kinase A (Homo sapiens) (UniProt O14965); experiment: Inhibition of AurA in human SKCO1 cells at 1 uM after 4 hrs using biotin labeled GKFGNVYLAR probe by mass-spectrometric analysis relative to control; conditions: pooled result: one value given for 3 cell lines, strains, targets or settings
Sequence of Aurora kinase A (Homo sapiens) (O14965 whole entry, looked up): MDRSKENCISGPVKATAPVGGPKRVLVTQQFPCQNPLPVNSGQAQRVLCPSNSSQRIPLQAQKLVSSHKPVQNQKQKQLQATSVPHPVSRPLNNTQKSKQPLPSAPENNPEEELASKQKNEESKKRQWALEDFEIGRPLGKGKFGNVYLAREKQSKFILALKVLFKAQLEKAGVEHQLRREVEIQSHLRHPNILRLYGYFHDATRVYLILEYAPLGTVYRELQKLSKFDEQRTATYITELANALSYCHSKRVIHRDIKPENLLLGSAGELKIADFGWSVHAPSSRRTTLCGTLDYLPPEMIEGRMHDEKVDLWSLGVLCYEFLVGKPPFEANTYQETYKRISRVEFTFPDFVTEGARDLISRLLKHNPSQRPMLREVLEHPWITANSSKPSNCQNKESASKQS

[3] = target: Serine/threonine-protein kinase SMG1 (Homo sapiens) (UniProt Q96Q15); experiment: Inhibition of SMG1 in human SKCO1 cells at 1 uM after 4 hrs using biotin labeled DTVTIHSVGGTITILPTKTKPK probe by mass-spectrometric analysis relative to control; format: cell-based; method in brief: as §1
[4] = target: Serine/threonine-protein kinase PAK 2 (Homo sapiens) (UniProt Q13177); experiment: Inhibition of PAK2 in human SKCO1 cells at 1 uM after 4 hrs using biotin labeled IGQGASGTVFTATDVALGQEVAIKQINLQK probe by mass-spectrometric analysis relative to control; format: cell-based; method in brief: as §1
Sequence of Serine/threonine-protein kinase PAK 2 (Homo sapiens) (Q13177 whole entry): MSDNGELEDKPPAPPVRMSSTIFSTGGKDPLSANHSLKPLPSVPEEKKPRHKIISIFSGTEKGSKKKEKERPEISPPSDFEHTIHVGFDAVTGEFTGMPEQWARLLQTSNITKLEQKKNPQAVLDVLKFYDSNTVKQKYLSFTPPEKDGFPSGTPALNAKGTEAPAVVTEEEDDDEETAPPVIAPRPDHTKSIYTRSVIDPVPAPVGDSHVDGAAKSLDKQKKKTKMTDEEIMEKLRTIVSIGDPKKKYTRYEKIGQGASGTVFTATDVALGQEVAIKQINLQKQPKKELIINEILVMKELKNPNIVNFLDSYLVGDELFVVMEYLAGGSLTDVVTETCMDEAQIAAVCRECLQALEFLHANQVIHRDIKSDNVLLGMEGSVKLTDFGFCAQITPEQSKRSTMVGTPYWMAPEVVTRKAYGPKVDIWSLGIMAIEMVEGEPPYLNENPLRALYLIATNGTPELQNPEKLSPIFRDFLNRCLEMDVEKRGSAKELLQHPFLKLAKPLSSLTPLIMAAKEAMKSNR

[5] = target: Serine/threonine-protein kinase PRP4 homolog (Homo sapiens) (UniProt Q13523); experiment: Inhibition of PRP4 in human SKCO1 cells at 1 uM after 4 hrs using biotin labeled CNILHADIKPDNILVNESK probe by mass-spectrometric analysis relative to control; format: cell-based; method in brief: as §1
Sequence of Serine/threonine-protein kinase PRP4 homolog (Homo sapiens) (Q13523 whole entry): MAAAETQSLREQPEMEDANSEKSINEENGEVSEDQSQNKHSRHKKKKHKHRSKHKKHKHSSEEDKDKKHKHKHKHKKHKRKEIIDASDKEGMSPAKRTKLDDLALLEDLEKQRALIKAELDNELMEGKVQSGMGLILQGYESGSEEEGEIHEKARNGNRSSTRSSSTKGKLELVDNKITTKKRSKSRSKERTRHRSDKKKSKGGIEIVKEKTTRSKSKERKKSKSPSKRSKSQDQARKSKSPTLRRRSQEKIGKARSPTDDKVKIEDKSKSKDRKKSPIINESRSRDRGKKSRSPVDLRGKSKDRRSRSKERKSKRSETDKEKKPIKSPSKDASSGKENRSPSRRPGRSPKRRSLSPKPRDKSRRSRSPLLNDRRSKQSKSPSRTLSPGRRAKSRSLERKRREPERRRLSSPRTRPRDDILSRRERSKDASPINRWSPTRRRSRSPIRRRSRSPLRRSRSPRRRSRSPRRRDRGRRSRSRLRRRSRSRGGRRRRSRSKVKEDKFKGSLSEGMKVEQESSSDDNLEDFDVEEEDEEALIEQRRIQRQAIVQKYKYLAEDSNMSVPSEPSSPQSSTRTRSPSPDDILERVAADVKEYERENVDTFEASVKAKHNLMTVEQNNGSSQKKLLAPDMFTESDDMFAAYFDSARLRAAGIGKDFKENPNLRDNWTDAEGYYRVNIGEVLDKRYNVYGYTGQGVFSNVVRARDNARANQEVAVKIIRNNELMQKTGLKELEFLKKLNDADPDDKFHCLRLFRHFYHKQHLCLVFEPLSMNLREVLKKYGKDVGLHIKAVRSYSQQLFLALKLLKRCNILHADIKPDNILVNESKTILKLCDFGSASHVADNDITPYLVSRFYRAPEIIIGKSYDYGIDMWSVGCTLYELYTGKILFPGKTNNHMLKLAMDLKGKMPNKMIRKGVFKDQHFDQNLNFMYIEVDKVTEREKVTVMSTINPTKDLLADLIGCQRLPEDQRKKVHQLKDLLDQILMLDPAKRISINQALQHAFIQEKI

[6] = target: T1, Dual specificity mitogen-activated protein kinase kinase 7 (Homo sapiens) (UniProt O14733); experiment: Inhibition of MAP2K7 in human SKCO1 cells at 1 uM after 4 hrs using biotin labeled DVKPSNILLDER probe by mass-spectrometric analysis relative to control; format: cell-based
T1 sequence (whole entry): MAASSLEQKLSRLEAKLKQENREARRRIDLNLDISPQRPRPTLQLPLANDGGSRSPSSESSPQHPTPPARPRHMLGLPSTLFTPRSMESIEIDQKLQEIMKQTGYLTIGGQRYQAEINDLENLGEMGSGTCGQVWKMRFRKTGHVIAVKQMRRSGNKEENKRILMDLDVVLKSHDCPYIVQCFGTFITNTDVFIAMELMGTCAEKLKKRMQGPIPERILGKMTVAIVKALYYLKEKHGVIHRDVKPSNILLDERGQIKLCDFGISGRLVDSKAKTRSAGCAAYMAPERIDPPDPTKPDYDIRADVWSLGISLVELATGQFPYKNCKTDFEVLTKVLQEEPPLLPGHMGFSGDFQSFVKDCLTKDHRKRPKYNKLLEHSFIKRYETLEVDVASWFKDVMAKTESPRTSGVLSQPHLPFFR

[7] = target: T2, Serine/threonine-protein kinase TAO3 (Homo sapiens) (UniProt Q9H2K8); experiment: Inhibition of TAO3 in human SKCO1 cells at 1 uM after 4 hrs using biotin labeled DIKAGNILLTEPGQVK probe by mass-spectrometric analysis relative to control; format: cell-based; method in brief: as §1
T2 sequence (whole entry): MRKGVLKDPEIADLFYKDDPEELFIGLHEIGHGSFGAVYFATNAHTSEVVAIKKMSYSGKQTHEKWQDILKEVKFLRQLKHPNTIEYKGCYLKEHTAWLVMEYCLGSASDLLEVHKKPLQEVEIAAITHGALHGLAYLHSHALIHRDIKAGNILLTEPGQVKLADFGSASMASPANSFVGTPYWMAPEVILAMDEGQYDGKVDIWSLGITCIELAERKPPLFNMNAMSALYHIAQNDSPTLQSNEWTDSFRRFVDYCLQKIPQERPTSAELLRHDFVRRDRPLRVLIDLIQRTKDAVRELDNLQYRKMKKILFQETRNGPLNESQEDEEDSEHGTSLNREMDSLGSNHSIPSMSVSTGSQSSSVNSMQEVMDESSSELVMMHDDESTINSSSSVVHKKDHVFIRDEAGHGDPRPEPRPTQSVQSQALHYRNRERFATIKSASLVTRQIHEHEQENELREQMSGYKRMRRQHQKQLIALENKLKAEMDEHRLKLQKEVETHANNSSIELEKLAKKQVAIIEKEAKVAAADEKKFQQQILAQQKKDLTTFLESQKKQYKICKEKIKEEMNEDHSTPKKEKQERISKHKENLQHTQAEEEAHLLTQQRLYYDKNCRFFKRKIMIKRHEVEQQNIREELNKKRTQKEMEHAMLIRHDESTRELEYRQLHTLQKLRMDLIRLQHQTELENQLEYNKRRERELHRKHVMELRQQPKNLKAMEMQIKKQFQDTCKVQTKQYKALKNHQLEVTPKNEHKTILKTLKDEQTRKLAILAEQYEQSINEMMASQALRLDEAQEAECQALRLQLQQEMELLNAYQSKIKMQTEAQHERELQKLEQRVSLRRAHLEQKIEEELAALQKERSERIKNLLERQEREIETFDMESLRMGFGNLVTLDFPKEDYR

| SMILES | inhibition [1] [%] | inhibition [2] [%] | inhibition [3] [%] | inhibition [4] [%] | inhibition [5] [%] | inhibition [6] [%] | inhibition [7] [%] |
| --- | --- | --- | --- | --- | --- | --- | --- |
| COc1cc(O)c2c(c1)/C=C/C[C@H](O)[C@H](O)C(=O)/C=C\C[C@H](C)OC2=O | 15.1 | 55.7 | -8.2 | -3.9 | 15.4 | 18.6 | 39.4 |
| C=CC(=O)Nc1ccccc1Oc1nc(Nc2cnn(CCOC)c2)ncc1Cl | 20.9 | 57.9 | 16.4 | 3 | 18.7 | 12.3 | 9.6 |
| C=CC(=O)Nc1ccccc1Nc1nc(Nc2ccc(N3CCN(C)CC3)cc2)ncc1Cl | 6.8 | 95.1 | 0.8 | -8.6 | 32.7 | 13.7 | 13.1 |
